Series [1] relates to Mus musculus. The series is described as follows: Toxicity in immunocompromized ICR mouse assessed as visible signs of toxicity at 9 mg/kg, at pH 5.5 it administered on day 1, 4, 7 and 11 monitored for 28 days. It counts as organism-based. Details: dose 9 mg/kg, route endotracheal. To be noted: in vivo, inhaled_or_intranasal, pH 5.5, 9 mg/kg, 672 h. An outline of the steps:
(§1)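 Six-week-old female ICR mice (n = 5) were immunosuppressed with cortisone acetate (150 mg/kg in PBS/0.1% Tween 80, s.c.) 4 days before the first dose, on that day, and 2 and 4 days after. Peptide in saline at pH 5.5 was given i.t. on days 1, 4, 7 and 11. Survival, weight, appearance and behaviour were followed for 28 days.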

In series [2] the test system is Aspergillus fumigatus. The series is described as follows: Antifungal activity against Aspergillus fumigatus Af293 infected in immunocompromized ICR mouse assessed as reduction in fungal load in lung at 4.5 mg/kg, at pH 5.5 it administered on day 1 and 4 measured after 5 days post infection (reference value: 80 to 12920 CFU). Format: functional. Conditions: route endotracheal.

Series [3] deals with Candida albicans. Nature of the series: Antifungal activity against Candida albicans ATCC 10231 after 48 hrs at pH 7.5. Format: functional. Conditions: ATCC 10231, 48 h. An outline of the steps:
(§2)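 The method followed CLSI M38-A2 (Aspergillus) or M27-A3. Medium was RPMI 1640 with 0.165 M MOPS and L-glutamine, without NaHCO3, at pH 5.5 or 7.5. Inoculum of 2 × 10^3 CFU/mL was mixed 1:1 with serial 2-fold peptide dilutions. Incubation was at 35 °C: 48 h for A. fumigatus and C. albicans, 72 h for C. neoformans. MIC was read by eye as no growth. Values are averages of duplicates.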

The test system of series [4] is Cryptococcus neoformans. Nature of the series: Antifungal activity against Cryptococcus neoformans ATCC MYA422 after 72 hrs at pH 7.5. It counts as functional. Conditions: ATCC MYA422, 72 h. In a few lines:
as §2

Series [5] deals with Candida albicans. Nature of the series: Antifungal activity against Candida albicans ATCC 10231 after 48 hrs at pH 5.5. It counts as functional. Conditions: ATCC 10231, 48 h. An outline of the steps:
as §2

Series [6] has as its system Aspergillus fumigatus. Nature of the series: Antifungal activity against Aspergillus fumigatus Af293 infected in immunocompromized ICR mouse assessed as reduction in fungal load in spleen at 4.5 mg/kg, at pH 5.5 it administered on day 1 and 4 measured after 5 days post infection (reference value: 10 to 140 CFU). Format: functional. Conditions: route endotracheal.
Series [7] in a line: Stability of the compound at 1 ug/uL after 2 hrs by RP-HPLC analysis in presence of proteinase K. Format: ADME. To be noted: proteinase K; read-out: Stability. In a few lines: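 Peptide at 1 μg/μL in PBS (400 μL) mixed with 8 μL proteinase K solution (5 μg/μL; 2% DMSO final). Intact peptide quantified by RP-HPLC on a C4 column, 0.1% TFA water/acetonitrile, 10–90% B over 40 min. Measured against a peptide injection taken before enzyme addition. Melittin served as enzyme-activity control.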

Series [8] concerns Aspergillus fumigatus. The series is described as follows: Antifungal activity against Aspergillus fumigatus ATCC 26430 after 48 hrs at pH 7.5. It counts as functional. To be noted: ATCC 26430, 48 h. An outline of the steps: as §2
Series [9] in a line: Toxicity in human RBC assessed as hemolytic activity at 125 uM at pH 7.5 after 60 mins by spectrophotometry. Format: cell-based. Conditions: erythrocyte, pH 7.5, 1 h. An outline of the steps: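 Human erythrocytes (4% final) were incubated with peptide in PBS for 60 min at 37 °C. Hemoglobin release was read as supernatant absorbance at 540 nm. PBS alone served as the 0% reference and 1% Triton as the 100% reference. Values are averages of duplicates.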

The nature of series [10]: Ratio of LC50 for mouse RAW264.7 cells to MIC for Aspergillus fumigatus ATCC 26430. It counts as functional. An outline of the steps:
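LC50: RAW264.7 macrophages in supplemented DMEM, 2 × 10^5 cells/well overnight, then peptide at 3.12–200 μM for 16 h. Viability read by XTT; LC50 from dose–response curves. MIC: CLSI M38-A2 broth microdilution, 2 × 10^3 CFU/mL A. fumigatus ATCC 26430 in RPMI 1640/0.165 M MOPS (pH 5.5 or 7.5). Serial 2-fold dilutions, 35 °C for 48 h, growth scored visually. In vitro values are means of duplicates.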

For series [11], the system named is Mus musculus. The series is described as follows: Toxicity in immunocompromized ICR mouse assessed as weight loss at 9 mg/kg, at pH 5.5 it administered on day 1, 4, 7 and 11 monitored for 28 days. Format: organism-based. Details: dose 9 mg/kg, route endotracheal. To be noted: in vivo, inhaled_or_intranasal, pH 5.5, 9 mg/kg, 672 h. An outline of the steps: as §1

The test system of series [12] is Aspergillus fumigatus. The series is described as follows: Antifungal activity against Aspergillus fumigatus Af293 infected in immunocompromized ICR mouse assessed as reduction in fungal load in kidney at 4.5 mg/kg, at pH 5.5 it administered on day 1 and 4 measured after 5 days post infection (reference value: 20 to 5400 CFU). Conditions: route endotracheal. Format: functional.

The next series has as its system RAW264.7. Nature of the series: Cytotoxicity against mouse RAW264.7 cells at 200 uM after 16 hrs by XTT assay. Format: cell-based. To be noted: raw264.7, 16 h. An outline of the steps:
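RAW264.7 macrophages were grown in DMEM with 10% FBS, L-glutamine, pyruvate and nonessential amino acids at 37 °C, 5% CO2. Cells were seeded at 2 × 10^5 per well overnight, then exposed to peptides at 3.12–200 μM for 16 h. Medium was replaced with fresh medium plus XTT reagent. LC50 was taken from dose–viability curves.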

In series [13] the test system is Aspergillus fumigatus. The series is described as follows: Antifungal activity against Aspergillus fumigatus ATCC 26430 after 48 hrs at pH 5.5. It counts as functional. To be noted: ATCC 26430, 48 h. An outline of the steps:
as §2

The test system of series [14] is Cryptococcus neoformans. Nature of the series: Antifungal activity against Cryptococcus neoformans ATCC MYA422 after 72 hrs at pH 5.5. To be noted: ATCC MYA422, 72 h. Format: functional. In a few lines:
as §2

Series [15] relates to Staphylococcus aureus. The series is described as follows: Antibacterial activity against Staphylococcus aureus ATCC 6538P after 18 to 20 hrs at pH 5.5. It counts as functional, organism-based. An outline of the steps:
(§3)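 Broth microdilution in LB: bacterial suspension at 10^6 CFU/mL mixed 1:1 with serial 2-fold peptide dilutions, made from a 1 mg/mL aqueous stock. Strains were E. coli ATCC D21 and S. aureus ATCC 6538P. MIC was the lowest concentration with no growth after 18–20 h. Values are averages of duplicate experiments.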

In series [16] the test system is Aspergillus fumigatus. The series is described as follows: Induction of membrane damage in Aspergillus fumigatus at 1.56 to 100 uM at pH 5.5 by Sytox green-based fluorescence assay. Format: functional, organism-based. In a few lines: (§4)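 A. fumigatus at 2 × 10^3 CFU/mL in RPMI/MOPS (pH 7.4 or 5.5) was grown 20 h at 35 °C. Sytox green was added at 0.2 μM final in sodium phosphate buffer (pH 5.5 or 7.5) for 15 min. Peptides were then added at 100–1.56 μM final. Fluorescence (ex 485/em 530 nm) was read after 1 h.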

The subject of series [17] is Staphylococcus aureus. Nature of the series: Antibacterial activity against Staphylococcus aureus ATCC 6538P after 18 to 20 hrs at pH 7.5. It counts as functional, organism-based. An outline of the steps: as §3
Series [18] concerns Aspergillus fumigatus. Nature of the series: Induction of membrane depolarization in Aspergillus fumigatus at 1.56 to 100 uM at pH 5.5 by DiSC3(5)-based fluorescence assay. Format: functional, organism-based. An outline of the steps: (§5)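 A. fumigatus was pregrown 20 h at 35 °C from 2 × 10^3 CFU/mL in RPMI/MOPS (pH 7.4 or 5.5). Cells were loaded with DiSC3(5) at 0.2 μM final in sodium phosphate buffer (pH 5.5 or 7.5) for 15 min. Peptides were added at 1.56–100 μM final, and fluorescence (ex 640/em 660 nm) was read after 1 h.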

The subject of series [19] is Escherichia coli. The series is described as follows: Antibacterial activity against Escherichia coli ATCC D21 after 18 to 20 hrs at pH 7.5. It counts as functional, organism-based. In a few lines:
as §3

Series [20] has as its system Aspergillus fumigatus. Nature of the series: Induction of membrane depolarization in Aspergillus fumigatus at 1.56 to 100 uM at pH 7.5 by DiSC3(5)-based fluorescence assay. Format: functional, organism-based. An outline of the steps:
as §5

Series [21] has as its system Escherichia coli. The series is described as follows: Antibacterial activity against Escherichia coli ATCC D21 after 18 to 20 hrs at pH 5.5. Format: functional, organism-based. An outline of the steps: as §3
Series [22] relates to Aspergillus fumigatus. Nature of the series: Induction of membrane damage in Aspergillus fumigatus at 1.56 to 100 uM at pH 7.5 by Sytox green-based fluorescence assay. Format: functional, organism-based. An outline of the steps: as §4

≈ marks a conversion by molar mass, not a printed value. Calls of active or inactive are those of the source. A value given as a limit tells only on which side of the number the result lay.

For orientation: MIC means the smallest concentration in the dilution series that meets the test's criterion for growth inhibition. A lower MIC goes with inhibition by little substance. For `CCCCCCCCCCCCCC(=O)N[C@@H](Cc1c[nH]cn1)C(=O)N[C@@H](Cc1c[nH]cn1)C(=O)N1CCCN(C(=O)[C@H](Cc2c[nH]cn2)NC(=O)[C@H](Cc2c[nH]cn2)NC(=O)CCCCCCCCCCCCC)Cc2cc(cc(C(N)=O)c2)CN(C(=O)[C@H](Cc2c[nH]cn2)NC(=O)[C@H](Cc2c[nH]cn2)NC(=O)CCCCCCCCCCCCC)CCC1`, the Activity result (with Mus musculus [1]; in series [9]; with Mus musculus [11]; in the series on RAW264.7) was “Non-toxic” each time. In addition, the CFU in the series on Aspergillus fumigatus [2] is recorded as 40; in the series on Aspergillus fumigatus [6], 20; in the series with Aspergillus fumigatus [12], 70. Further, the MIC was greater than 100 µM with Candida albicans [3]; greater than 100 µM against Cryptococcus neoformans [4]; greater than 100 µM in the series on Candida albicans [5]; greater than 100 µM in the series on Aspergillus fumigatus [8]; 3.12 µM (≈ 5.4 µg/mL) with Aspergillus fumigatus [13]; 3.12 µM (≈ 5.4 µg/mL) against Cryptococcus neoformans [14]. Also, the remaining at 2 h, 1 ug/uL in series [7] came to 80%. For the same compound, the Ratio in series [10] was found to be 64.
With `C[C@@H]1[C@H](O)[C@@H](C)/C=C/C=C/C=C/C=C/C=C/C=C/C=C/[C@H](O[C@@H]2O[C@H](C)[C@@H](O)[C@H](N)[C@@H]2O)C[C@@H]2O[C@](O)(C[C@@H](O)C[C@@H](O)[C@H](O)CC[C@@H](O)C[C@@H](O)CC(=O)O[C@H]1C)C[C@H](O)[C@H]2C(=O)O` [AMPHOTERICIN B], the MIC was 0.33 µM (≈ 0.305 µg/mL) in the series on Candida albicans [3]; 0.17 µM (≈ 0.157 µg/mL) against Cryptococcus neoformans [4]; 2.7 µM (≈ 2.5 µg/mL) against Candida albicans [5]; 0.17 µM (≈ 0.157 µg/mL) with Aspergillus fumigatus [8]; 1 µM (≈ 0.924 µg/mL) in the series on Aspergillus fumigatus [13]; 1.35 µM (≈ 1.25 µg/mL) against Cryptococcus neoformans [14].
With `CCCCCCCCCCCCCCCCCC(=O)N[C@@H](Cc1c[nH]cn1)C(=O)N[C@@H](Cc1c[nH]cn1)C(=O)N1CCCN(C(=O)[C@H](Cc2c[nH]cn2)NC(=O)[C@H](Cc2c[nH]cn2)NC(=O)CCCCCCCCCCCCCCCCC)Cc2cc(cc(C(N)=O)c2)CN(C(=O)[C@H](Cc2c[nH]cn2)NC(=O)[C@H](Cc2c[nH]cn2)NC(=O)CCCCCCCCCCCCCCCCC)CCC1`, the outcome in the series with Staphylococcus aureus [15], in the series with Aspergillus fumigatus [16], in the series on Staphylococcus aureus [17], with Aspergillus fumigatus [18], in the series on Escherichia coli [19] and in the series with Aspergillus fumigatus [20] was inactive. In addition, the result in the series on Escherichia coli [21] and in the series with Aspergillus fumigatus [22] was inactive. Moreover, the MIC is greater than 100 µM with Candida albicans [3]; greater than 100 µM in the series with Cryptococcus neoformans [4]; 100 µM (≈ 190 µg/mL) in the series on Candida albicans [5]; greater than 100 µM against Aspergillus fumigatus [8]; greater than 100 µM in the series with Aspergillus fumigatus [13]; 25 µM (≈ 47.5 µg/mL) with Cryptococcus neoformans [14].

Values taken from ChEMBL document CHEMBL2016446, “Trivalent ultrashort lipopeptides are potent pH dependent antifungal agents” (J Med Chem, 2012).
